Compound activity deposited in PubChem by Broad Institute.
In the library only some 2.5% were active in any assay of this set; here they are far more common.
SIRT5 block = SIRT5 desuccinylase inhibitors, primary screen, biochemical, fluorescence imaging, single point, set 5; actives 1.1% (n = 330,000); inhibition, % at 15 µM; NAD-dependent protein deacylase sirtuin-5, mitochondrial (Homo sapiens), Q9NXA8; Purified SirT5, succinyl-peptide AMC, trypsin-coupled fluorescence; in the data active means inhibition above about 15%
S100A4 MyoIIA = inhibitors of S100A4-myosin IIA peptide binding, primary screen, biochemical, fluorescence polarization, TAMRA-MyoIIA peptide; actives 0.14% (n = 360,000); Protein S100-A4 (Homo sapiens), P26447; inhibition, % at 10.7 µM;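 active means mean inhibition of at least 70% across replicates, with every replicate also reaching that level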
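System – human S100A4 monomer protein, biochemical binding assay · Buffer or medium – Calcium-containing HEPES buffer, pH 7.2 · Timing – 5 min between mix addition and reading · Also added – TAMRA-labelled myosin IIA heavy-chain peptide probe, 5 nM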
E-sel inducer = E-selectin induction in HUVECs, primary screen, imaging, HUVEC, immunofluorescence imaging, single point. P16581. actives 0.37% (n = 260,000). activation, % at 7.58 µM. AID 686992, 2013. normalized: neutral wells 0, TNF-alpha wells 100;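 active means mean E-selectin-positive cell signal at least 10% of the positive control, reached in at least 60% of replicates, without over 20% cell loss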
Target sequence (P16581 whole entry, looked up): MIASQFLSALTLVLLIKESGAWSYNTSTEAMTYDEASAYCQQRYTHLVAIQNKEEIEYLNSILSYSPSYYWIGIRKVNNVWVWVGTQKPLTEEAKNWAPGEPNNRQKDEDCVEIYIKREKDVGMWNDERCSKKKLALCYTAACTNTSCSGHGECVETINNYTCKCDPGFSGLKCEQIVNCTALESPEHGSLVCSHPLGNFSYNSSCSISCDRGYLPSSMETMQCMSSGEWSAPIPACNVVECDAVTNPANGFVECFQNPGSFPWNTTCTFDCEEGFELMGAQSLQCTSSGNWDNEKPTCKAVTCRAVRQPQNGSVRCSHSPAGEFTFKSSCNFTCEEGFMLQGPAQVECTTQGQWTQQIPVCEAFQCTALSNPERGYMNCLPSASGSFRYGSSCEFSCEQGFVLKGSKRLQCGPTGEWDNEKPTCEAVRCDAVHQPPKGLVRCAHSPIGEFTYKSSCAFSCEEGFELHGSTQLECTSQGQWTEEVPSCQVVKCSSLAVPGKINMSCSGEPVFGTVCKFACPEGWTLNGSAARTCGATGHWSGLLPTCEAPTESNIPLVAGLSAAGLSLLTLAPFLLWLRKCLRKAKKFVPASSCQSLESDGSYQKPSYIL
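System: HUVEC, human umbilical vein endothelial cells; quantity: 3,000 cells/well; buffer or medium: EGM-2 medium, gelatin-coated wells; dosing: single-point compound dose; detection: immunofluorescence imaging; evaluation: % PE-positive cells; benchmarks: TNF-alpha, DMSO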
FGF22 binding = binders of human FGF22 protein, primary screen, FGF22 synaptogenesis inhibitor project, biophysical, thermal shift, single point; activity (Tm shift, normalised), % at 9.99 µM; Fibroblast growth factor 22 (Homo sapiens), Q9HCT0; recombinant FGF22 thermal shift, SYPRO orange fluorescence; percent of sucrose octasulfate shift, DMSO zero; actives 1.5% (n = 340,000);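 active means mean Tm shift, scaled 0 neutral to 100 positive control, at about 1.3% or above, every replicate too, limit read from the data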
miR122 inh = miR-122 Renilla sensor signal increase in Huh7, primary screen, miR-122 inhibitor project, cell-based, single point, plate reader; Huh7 miR-122 Renilla luciferase sensor, 48 h; neutral wells = 0, positive control = 100; activation (reporter increase), % at 12.5 µM; actives 0.3% (n = 340,000);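 active means mean replicate activation score at least 90 and every replicate individually at or above 90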;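 further: higher luciferase means less miR-122 activity so hits act as miR-122 inhibitors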
Active calls of the source: *; ? = inconclusive; / = no result given; [ ] = dose if it differs, or a comment.

SMILES	SIRT5 block	S100A4 MyoIIA	E-sel inducer	FGF22 binding	miR122 inh
C[C@H](CO)N1C[C@H](C)[C@@H](CN(C)Cc2ccc(C(F)(F)F)cc2)Oc2c(NC(=O)C3CCCCC3)cccc2C1=O	17*	-1	?	-1	122*[16.7 µM]
C=C(C)CN(CC)C(=O)CC1C(=O)NCCN1Cc1c(F)cccc1Cl (stereo not given)	0	-3	0	43*	/
COc1ccc(-c2nn(CCC(=O)O)cc2CCC(=O)O)cc1	/	/	/	/	-7
CN(C)C(=O)c1cccc(-c2ccc(C3[C@H]4CNC[C@@H]3N4Cc3cc(F)ccc3F)cc2)c1 (stereo not given in full)	1	-4	0	/	/
O=C(c1ccccc1)N1CC2(C1)[C@@H](c1ccccc1)[C@@H](CO)N2CC1CC1	-3	2	0	0	/
CCOCCCNC(=S)NCCNc1nc2ccc(C)cc2cc1C#N	-1	-3	/	44*	/
CO[C@@H]1CN(C)C(=O)c2cc(NC(=O)Nc3ccc(C(F)(F)F)cc3)ccc2OC[C@@H](C)NC[C@@H]1C	-4	-14	0	0	/
Cc1cc(C)nc(SCC(=O)Nc2ncc(Cc3cccc(Cl)c3Cl)s2)n1	/	/	/	/	-8
COc1ccc2c3c([nH]c2c1)[C@@H](CO)N(S(C)(=O)=O)CC31CN(C(=O)c2cccnc2)C1	-4	1	0	/	/
O=C(N[C@H]1C=C[C@@H](CC(=O)N2CCCCC2)O[C@@H]1CO)c1cccc(F)c1	0	1	1	1	/
Cc1noc(C)c1S(=O)(=O)Nc1ccc2c(c1)CC(=O)N([C@H](C)CO)C[C@H](C)[C@@H](CN(C)Cc1ccc(-c3ccccc3)cc1)O2	4	-4	58*	0	-3[16.7 µM]
CN1CCS/C1=C/C=C1\SC(=S)N(CC(=O)O)C1=O	9	-16	0	0	-38
CC(C)C(=O)Nc1ccc2c(c1)C(=O)N(C)[C@H]1CC[C@H](CC(=O)Nc3cccc(F)c3)O[C@@H]1CO2	-1	78*	0	0	-35[16.7 µM]
C[C@@H]1CN([C@@H](C)CO)C(=O)c2cc(NC(=O)Cc3cn(C)c4ccccc34)ccc2O[C@H]1CN(C)Cc1ccc(Cl)c(Cl)c1	26*	-7	-4	0	-11[16.7 µM]
Cc1c(NC(=O)c2ccc(COc3ccc4ccccc4c3)o2)c(=O)n(-c2ccccc2)n1C	0	-4	/	0	1
CCc1nc2ccc(C(=O)N3CCN(C(=O)c4ccco4)CC3)cn2c1N(C)C(=O)COc1ccccc1	-2	0	-3	0	97*
CO[C@@H](CCO)[C@@H](O)c1ccc(O)c(F)c1	-1	11	/	0	/
c1ccc(CSc2nc3ncncc3[nH]2)cc1	-3	5	0	0	/
CCC1CCCCN1C(=O)CCc1nnc(C2CCCCC2)o1 (stereo not given)	-1	3	/	43*	-9
CCCC#Cc1ccc2c(c1)O[C@@H](CN(C)CC1CCOCC1)[C@@H](C)CN([C@H](C)CO)S2(=O)=O	7	14	0	0	-2[16.7 µM]
COc1ccccc1/C=C/C(=O)Oc1cccc2cccnc12	-1	0	0	43*	-1
COc1ccc(S(=O)(=O)N2CCN(C(=O)COc3ccccc3)CC2)cc1	-3	-3	/	43*	/
NC(=O)CCC(=O)N1CCCC(C(=O)c2ccc3c4c(cccc24)CC3)C1 (stereo not given)	-4	2	2	43*	/
CCOc1ccc(Cl)cc1CNCCCSc1nc(C)cc(C)n1	20*	0	/	0	/
C[C@H]1CN([C@@H](C)CO)C(=O)c2cc(-c3cccc(C#N)c3)cnc2O[C@@H]1CN(C)Cc1cccnc1	0	128*	1	-1	-6[16.7 µM]
Cc1noc(C)c1NC(=O)N[C@H]1CC[C@@H](CC(=O)NCCCN(C)C)O[C@H]1CO	16*	-3	0	0	-6[16.7 µM]
CCOc1ccc2nc(SCC(=O)NCc3ccc(OC)cc3)[nH]c2c1	27*	-5	0	0	/
